Read-outs that look alike come from different tables or passages of the source.
Assays:
HBV RNaseH [1] = biological target: T1, HBV RNaseH (Hepatitis B virus genotype D subtype ayw, UniProt P03156); conditions: qualitative; previously reported; ref Cai et al., 2014; cited from earlier work
HBV genotype D = assay: HBV replication inhibition assay in HepDES19 cells; type: cell-based, hepatitis B virus; conditions: for HBV replication inhibition, qualitative screen: 20 μM, plus-polarity DNA; for EC50: read-out: HBV replication inhibition (EC50), 3 days, plus-polarity DNA strand, average ± SD
HepDES19 cells [2] = conditions: read-out: Toxicity in HepDES19, LDH (CC50); 72 hours; average ± SD
HepDES19 cells [3] = conditions: read-out: Toxicity in HepDES19, NR (CC50); 72 hours; average ± SD
HIV replication = conditions: read-out: HIV replication inhibition; ref Suchaud et al., 2014; cited from earlier work
HBV RNaseH [4] = biological target: T1, HBV RNaseH; assay: Molecular beacon fluorescence RNaseH cleavage assay; type: biochemical; conditions: for Inhibition of HBV RNaseH, Molecular Beacon cleavage assay: qualitative, 0 to 500 μM compound, 2.1 μg HBV RNaseH; for Inhibition in the molecular beacon assay: 2.1 μg purified HBV RNaseH, 0 to 500 μM
HepDES19 cells [5] = conditions: read-out: Toxicity in HepDES19, MTS (CC50); 72 hours; average ± SD
HBV RNaseH [6] = biological target: T1, HBV RNaseH; assay: Oligonucleotide-directed RNA cleavage assay with purified HBV RNaseH; type: biochemical; conditions: for Inhibition of HBV RNaseH, Oligonucleotide directed cleavage assay: qualitative, compounds at 100, 60 and 20 μM, 16 previously untested compounds
In short: (§1)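 Enzymes were His-tagged and expressed in E. coli, then nickel-affinity purified. A 32P-labelled RNA annealed to a DNA oligonucleotide was incubated with RNaseH and test compound at 42°C for 90 min. Products were gel-resolved and autoradiographed. Inhibition was scored qualitatively as dose-dependent reduction in substrate degraded.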

huRNaseH1 = biological target: T2, huRNaseH1 (Homo sapiens, UniProt O60930); assay: Oligonucleotide-directed cleavage assay with purified huRNaseH1; type: biochemical; conditions: 100, 60 and 20 μM
T2 sequence (O60930 1-286): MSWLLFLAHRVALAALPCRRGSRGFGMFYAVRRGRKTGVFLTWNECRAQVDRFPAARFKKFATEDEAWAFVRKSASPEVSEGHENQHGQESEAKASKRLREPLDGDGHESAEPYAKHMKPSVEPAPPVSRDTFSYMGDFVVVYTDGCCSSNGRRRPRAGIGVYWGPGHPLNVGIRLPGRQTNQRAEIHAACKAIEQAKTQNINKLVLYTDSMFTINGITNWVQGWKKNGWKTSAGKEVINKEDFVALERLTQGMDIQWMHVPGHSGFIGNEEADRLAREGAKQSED
In short: as §1

HBV polymerase = HBV polymerase (Hepatitis B virus genotype D subtype ayw, UniProt P03156); assay: Endogenous polymerase reaction; type: biochemical; conditions: inhibitors at 4X EC50; #138 and #211 at 30 μM; ddTTP […]; 7 hours
HBV polymerase, sequence (P03156 whole entry): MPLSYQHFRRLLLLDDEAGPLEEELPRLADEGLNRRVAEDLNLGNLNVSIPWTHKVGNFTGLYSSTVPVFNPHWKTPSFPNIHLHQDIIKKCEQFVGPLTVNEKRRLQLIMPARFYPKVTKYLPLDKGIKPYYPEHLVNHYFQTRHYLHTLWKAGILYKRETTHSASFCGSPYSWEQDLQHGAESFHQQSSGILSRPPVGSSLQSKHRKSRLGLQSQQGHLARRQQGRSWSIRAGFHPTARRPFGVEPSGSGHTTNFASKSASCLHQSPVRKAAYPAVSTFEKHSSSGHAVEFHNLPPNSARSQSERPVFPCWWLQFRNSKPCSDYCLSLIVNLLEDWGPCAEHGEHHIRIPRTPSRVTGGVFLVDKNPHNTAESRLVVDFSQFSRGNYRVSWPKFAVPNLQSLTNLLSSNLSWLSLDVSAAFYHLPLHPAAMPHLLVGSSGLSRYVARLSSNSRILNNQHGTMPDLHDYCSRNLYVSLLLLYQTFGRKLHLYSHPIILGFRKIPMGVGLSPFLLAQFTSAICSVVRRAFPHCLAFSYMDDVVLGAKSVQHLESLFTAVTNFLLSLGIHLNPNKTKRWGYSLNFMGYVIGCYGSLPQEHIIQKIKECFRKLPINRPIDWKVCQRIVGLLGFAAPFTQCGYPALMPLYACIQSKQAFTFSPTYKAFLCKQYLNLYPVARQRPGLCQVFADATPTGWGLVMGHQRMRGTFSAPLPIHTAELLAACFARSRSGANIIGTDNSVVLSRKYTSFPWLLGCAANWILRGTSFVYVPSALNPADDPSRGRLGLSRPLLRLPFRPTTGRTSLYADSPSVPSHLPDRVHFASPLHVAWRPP

T1 sequence (P03156 671-832): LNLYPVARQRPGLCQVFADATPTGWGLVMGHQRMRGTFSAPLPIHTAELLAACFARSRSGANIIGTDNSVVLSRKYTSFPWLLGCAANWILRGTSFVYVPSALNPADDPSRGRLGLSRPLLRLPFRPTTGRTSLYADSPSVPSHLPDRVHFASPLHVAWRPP

Row | SMILES | Inhibition of HBV RNaseH, Oligonucleotide directed cleavage assay (HBV RNaseH [1]) | HBV replication inhibition, qualitative screen (HBV genotype D) | CC50 (HepDES19 cells [2]) [µM] | CC50 (HepDES19 cells [3]) [µM] | Inhibition of HBV RNaseH, Molecular Beacon cleavage assay (HBV RNaseH [4]) | CC50 (HepDES19 cells [5]) [µM] | Inhibition of HBV RNaseH, Oligonucleotide directed cleavage assay (HBV RNaseH [6]) | further results
1 | Cc1cc(C2CCCCC2)n(O)c(=O)c1 [Compound 41, Ciclopirox, reference compound] | − (No inhibition detected at 100 μM) | − (No inhibition detected at 20 μM) | – | – | – | – | – | –
2 | O=C(Nc1ccc2c(c1)C(=O)N(O)C(=O)C2C(=O)NCc1ccc(F)cc1)c1ccccc1 (centres unmarked) [Compound 86] | − (No inhibition detected at 100 μM) | – | > 100 | 52 ± 11 | − (No inhibition detected at 500 μM) | 99 ± 2 | – | EC50 (HIV replication): > 21 µM; TI (therapeutic index, CC50(MTS)/EC50) (HBV genotype D): 71; EC50 (HBV genotype D): 1400 ± 300 nM
3 | O=C(NCc1ccc(F)cc1)C1C(=O)N(O)C(=O)c2cc(Cl)ccc21 (centres unmarked) [Compound 87] | − (No inhibition detected at 100 μM) | – | 52 ± 15 | 24 ± 1 | − (No inhibition detected at 500 μM) | 37 ± 17 | – | TI (therapeutic index, CC50(MTS)/EC50) (HBV genotype D): 8.2; EC50 (HBV genotype D): 4500 ± 3700 nM
4 | COc1ccc2c(c1)C(=O)N(O)C(=O)C2C(=O)NCc1ccc(F)cc1 (centres unmarked) [Compound 88] | − (No inhibition detected at 100 μM) | – | 57 ± 6 | 26 ± 2 | − (No inhibition detected at 500 μM) | 40 ± 6 | – | TI (therapeutic index, CC50(MTS)/EC50) (HBV genotype D): 16; EC50 (HBV genotype D): 2500 ± 500 nM
5 | O=C1CCC(=O)N1O [Compound 139] | − (No inhibition detected at 100 μM) | − (No inhibition detected at 20 μM) | – | – | – | – | – | HBV replication inhibition / activity (HBV genotype D): inactive
6 | Cc1cc(CC(C)CC(C)(C)C)n(O)c(=O)c1.NCCO (centres unmarked) [Compound 191, Piroctone olamine, reference compound] | – | − (No inhibition detected at 20 μM) | – | – | – | – | − (No inhibition detected at 100 μM) | –
7 | O=c1[nH]c(=O)c2ccccc2[nH]1 [Compound 197, Benzoylene urea] | – | − (No inhibition detected at 20 μM) | – | – | – | – | − (No inhibition detected at 100 μM) | –
8 | Oc1nc2ccccc2nc1O [Compound 198, 2,3-dihydroxy-quinoxaline] | – | − (No inhibition detected at 20 μM) | – | – | – | – | − (No inhibition detected at 100 μM) | –
9 | NN1C(=O)Cc2ccccc2C1=O [Compound 204] | – | − (No inhibition detected at 20 μM) | – | – | – | – | − (No inhibition detected at 100 μM) | Inhibition of huRNaseH1 (huRNaseH1): detectably inhibited; HBV replication inhibition / activity (HBV genotype D): inactive
10 | Nc1cccc(=O)[nH]1 [Compound 206] | – | − (No inhibition detected at 20 μM) | – | – | – | – | − (No inhibition detected at 100 μM) | Inhibition of huRNaseH1 (huRNaseH1): detectably inhibited
11 | CC(=Nc1ccccc1N)c1c(C)cc(=O)n(O)c1O [Compound 208] | – | – | 12 ± 0.1 | 13 ± 1 | + (Dose-dependent inhibition at ≤500 μM) | 15 ± 7 | + (Dose-dependent inhibition at ≤100 μM) | Inhibition of RNA cleavage by the HBV RNaseH (HBV RNaseH [6]; 100, 60 and 20 μM): inhibited RNA cleavage; Stability in mouse liver microsomes: stable; Inhibition in the molecular beacon assay (HBV RNaseH [4]): inhibited; Inhibition of huRNaseH1 (huRNaseH1): did not inhibit
12 | Cc1cc(COc2ccc(Oc3ccc(Cl)cc3)cc2)n(O)c(=O)c1 [Compound 211, Rilopirox, reference compound] | – | − (No inhibition detected at 20 μM) | – | – | − (No inhibition detected at 500 μM) | – | − (No inhibition detected at 100 μM) | Inhibition in the molecular beacon assay (HBV RNaseH [4]): had no effect on the rate of substrate degradation; Effect on 32P incorporation / HBV DNA elongation in EPR (HBV polymerase): None of the HBV inhibitors nor the two negative control compounds (#138 and 211) significantly altered incorporation; HBV replication inhibition / activity (HBV genotype D): inactive
13 | Cc1cn([C@H]2CC[C@@H](COP(=O)(O)OP(=O)(O)OP(=O)(O)O)O2)c(=O)[nH]c1=O [ddTTP] | – | – | – | – | – | – | – | Effect on 32P incorporation / HBV DNA elongation in EPR (HBV polymerase): strongly inhibited

Reference: paper PMC5520537 (Antiviral research, 2017)
